Screening results as filed in PubChem.
STEP inh: inhibitors of human striatal-enriched phosphatase STEP. P54829. recombinant STEP, OMFP fluorogenic substrate, fluorescence. inhibition, % at 20 µM. 360,000 tested, 0.25% active. AID 588621;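 active means inhibition at 20 µM, scaled per plate between control wells, above about 37%, limit read from the data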;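 further: 0% = DMSO with enzyme and substrate and 100% = substrate only without enzyme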
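Assay system: isolated STEP enzyme. Buffer or medium: pH 6.0 Bis-Tris with DTT and Tween 20. Also added: fluorogenic phosphatase substrate OMFP at 25 µM final. Dosing: 20 µM, 1% DMSO. Timing: 20 min reaction, room temperature, in the dark. Measured by: fluorescence intensity, excitation 480 nm, emission 540 nm. Evaluation: normalized % inhibition.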
Scp-1 inhibitor: Scp-1 (human) phosphatase inhibition | Recombinant Scp1, phosphopeptide, malachite green phosphate absorbance | inhibition, % at 20 µM | 340,000 tested, 0.88% active | Q9GZU7;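 active means inhibition above about 50% at 20 µM, limit read from the data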;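 further: plate controls were DMSO wells with enzyme for no effect and wells lacking enzyme for full effect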
Target sequence (Q9GZU7 76-261 limits assumed): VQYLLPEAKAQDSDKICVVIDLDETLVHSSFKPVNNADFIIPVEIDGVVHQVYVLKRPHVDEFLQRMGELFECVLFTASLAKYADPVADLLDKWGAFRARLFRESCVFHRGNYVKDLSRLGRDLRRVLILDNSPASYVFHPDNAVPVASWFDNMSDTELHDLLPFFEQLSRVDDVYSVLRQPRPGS
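Material: truncated SCP-1 phosphatase (76-261aa) / Buffer or medium: 50 mM Tris acetate pH 5.5, 0.005% Tween-20, 10 mM MgCl2 / Compound dosing: one concentration, 20 µM, with 1.0% DMSO / Incubation: 45 min room-temperature reaction, 5 min colour, 30 min stabiliser / Detection: colorimetric free-phosphate detection, absorbance 630 nm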
LMPTP block: LMPTP (human) inhibition; recombinant LMPTP-A, OMFP fluorogenic substrate, fluorescence intensity; inhibition, % at 20 µM; 360,000 tested, 0.22% active; AID 651560;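 active means compounds that cut the enzyme signal by at least half of the control window in the single-dose screen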;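 further: plate controls were DMSO wells with enzyme plus substrate for no effect and substrate without enzyme for full effect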
Target sequence (P24666 whole entry, looked up): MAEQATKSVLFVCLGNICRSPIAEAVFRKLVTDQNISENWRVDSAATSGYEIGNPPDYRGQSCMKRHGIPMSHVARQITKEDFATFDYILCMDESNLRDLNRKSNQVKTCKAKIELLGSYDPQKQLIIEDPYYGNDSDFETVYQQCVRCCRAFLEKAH
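Test system: LMPTP-A phosphatase enzyme. Amount: LMPTP-A at 0.625 nM final in the reaction. Reagent: OMFP substrate, 400 µM final. Times: 50 min at room temperature. Signal: endpoint fluorescence intensity from OMFP dephosphorylation. Read-out basis: % inhibition. Benchmarks: no-enzyme and uninhibited controls.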
DNMT1 block: inhibitors of human DNMT1; DNMT1 molecular beacon, Hinp1I cleavage, fluorescence; inhibition (reported as % activation of signal), % at 10 µM; 360,000 tested, 0.83% active; in the data active means inhibition above about 50%
F508del corr: correctors of CFTR F508del function in bronchial epithelial cells | CFBE cells, YFP halide quenching; stimulated with forskolin plus potentiator P3; % fluorescence drop versus neutral controls | activity (quench increase), % at 7.58 µM | 350,000 tested, 0.36% active | AID 720511;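 active means mean added fluorescence quench of at least 8% versus neutral control, with both replicates also reaching 8%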;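 further: cells transiently co-express mutant CFTR-F508del with the halide-sensitive YFP; corrector assay measuring rescue of mutant channel to the surface after 24 h compound exposure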
SUMO1-SIM PPI: SUMO1-SIM interaction modulation. SUMO1 binding to a labelled peptide, TR-FRET, 1 h. inhibition, % at 20 µM. 360,000 tested, 0.33% active. P63165; in the data active means inhibition above about 37%
Target sequence (P63165 whole entry, looked up): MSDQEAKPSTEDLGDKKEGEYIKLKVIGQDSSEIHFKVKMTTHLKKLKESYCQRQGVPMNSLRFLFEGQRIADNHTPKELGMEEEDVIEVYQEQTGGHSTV
DNMT1 inh conf: DNMT1 inhibition confirmation, single concentration | shares compounds with DNMT1 block | DNMT1 molecular beacon HinP1I cleavage, fluorescence | inhibition, % at 10 µM | 2,300 tested, 8% active;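 active means average inhibition of at least 30% in the single-concentration confirmation test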
DNMT1 interf: counter-screen for DNMT1 inhibitors: spectral interference | shares compounds with DNMT1 block | 2,300 tested, 1% active | activation (fluorescence interference), % at 10 µM | DNMT1 molecular beacon spectral interference counterscreen, fluorescence 485/520;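 active means activation of at least 30% at 10 µM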;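 further: DNMT1 catalytic domain with a HinP1I cleavage step and a FAM/dabcyl DNA beacon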
Numbers without * were called inactive; u = inconclusive; x = no result shown. In the library only some 1.6% were active in any assay of this set; here they are far more common.

SMILES	STEP inh	Scp-1 inhibitor	LMPTP block	DNMT1 block	F508del corr	SUMO1-SIM PPI	DNMT1 inh conf	DNMT1 interf
CCOC(=O)C1=C(C)N=c2s/c(=C\c3ccc(C(=O)O)cc3)c(=O)n2C1c1ccc(F)cc1 (stereo not drawn)	11	7	1	1	-1	-18	x	x
C=CCn1c(SCC(=O)NNC(=O)Nc2ccc(C)cc2)nnc1-c1ccccc1	1	-11	-2	0	-2	2	x	x
CC(/C=C1\SC(=S)N(CCC(=O)Nc2cccc(C(=O)O)c2)C1=O)=C\c1ccccc1	3	-9	12	80*	-2	16	12	2
CC(=O)c1ccc(NC(=S)N2CCN(CCN3C(=O)c4cccc5cccc(c45)C3=O)CC2)cc1	4	0	2	55*	x	-2	1	-3
CCN(CC(=O)Nc1ccccc1C(F)(F)F)C(=O)Cc1ccc2c(c1)CCC2	1	-5	0	-3	-1	2	x	x
Clc1ccc(-c2nnc3sc(-c4ccc(Br)o4)nn23)cc1	4	-4	-1	112*	x	-2	61*	48*
Cc1ccsc1C1NC(=O)c2ccccc2N1 (stereo not drawn)	-2	-12	-1	1	x	3	x	x
CCn1cc(Br)c(C(=O)Nc2sc3c(c2C(N)=O)CCCC3)n1	2	-7	9	68*	x	4	2	-3
C[C@@H]1CN([C@@H](C)CO)C(=O)c2cc(NC(=O)Cc3cn(C)c4ccccc34)ccc2O[C@@H]1CN(C)Cc1ccc(C(F)(F)F)cc1	x	x	x	x	2	x	x	x
Cc1ccc(NC(=S)NC(=O)CC2CC(C)(C)OC2=O)cc1 (stereo not drawn)	-3	-9	0	2	-1	0	x	x
C[C@@H]1CCCCO[C@@H](CN(C)C(=O)CCC(F)(F)F)[C@@H](C)CN([C@@H](C)CO)C(=O)c2cc(NC(=O)Nc3ccccc3)ccc2O1	x	x	x	x	1	x	x	x
Cc1ccc(-c2cc(-c3ccccc3O)nc(N/N=C/c3cccnc3)n2)cc1	2	-3	2	52*	-2	4	-1	-4
CC(C)(C)OC(=O)NCCCCCNC(=O)c1[nH]cnc1C(=O)NC1CCN(C(=O)OC(C)(C)C)CC1	-1	0	3	76*	6	-3	8	7
CC(=NNC(=O)COc1cccc(C)c1)c1cccnc1	-2	-6	-1	80*	0	-1	1	1
O=C(C[C@@H]1CC[C@@H](NC(=O)NC2CCCCC2)[C@H](CO)O1)NCc1ccc(Cl)cc1	x	x	x	x	-1	x	x	x
CC(C)=CCC1=C(OCC(=O)O)C(=O)c2ccccc2C1=O	8	-4	6	71*	-1	27	-4	1
Cc1ccc(C(=O)NCCCNCCCN(C)C)cn1	-1	-10	-13	53*	x	-2	1	2
O=C(N/N=C/c1ccco1)c1cccc(S(=O)(=O)Nc2ccccc2Cl)c1	2	35	5	56*	0	26	2	2
Cc1ccc(CNC(=O)c2nnn(CC(=O)Nc3cccc(C)c3C)c2N)cc1	0	-3	23	61*	-1	2	12	-3
O=C(O)COc1ccccc1/C=N/NC(=O)c1cc(-c2ccccc2)nc2ccccc12	-2	-4	-1	2	3	2	x	x
Cc1sc(NC(=O)c2cc(-c3ccc(Cl)cc3)nc3ccccc23)c(C(N)=O)c1C	3	2	14	61*	x	0	0	-7
O=C(CN1C(=O)CCC1=O)Nc1nc2c(F)cc(F)cc2s1	-2	-12	-1	1	3	-1	x	x
O=C(Nc1ccc(F)cc1)N1C[C@H]2[C@@H](c3ccccc31)[C@H](CO)N2C(=O)Cc1cccnc1	x	x	x	x	-4	x	x	x
Cc1cccc(C)c1NC(=O)/C(C#N)=C/c1ccc(-c2ccc(C(=O)O)cc2)o1	7	34	1	16	1	-17	x	x
COc1cc(NC(=S)NCCCN2CCOCC2)c(OC)cc1Cl	-1	-4	-4	0	1	4	x	x
SMILES	STEP inh	Scp-1 inhibitor	LMPTP block	DNMT1 block	F508del corr	SUMO1-SIM PPI	DNMT1 inh conf	DNMT1 interf
Clc1ccc(-c2nnc3sc(-c4ccc(Br)o4)nn23)c(Cl)c1	-8	8	-1	35	x	-1	x	x
O=C(CCN1CCc2ccccc21)c1ccc2c(c1)OCCO2	2	1	25	54*	x	-10	2	1
O=C(Nc1cccc(S(=O)(=O)NC2=NCCCCC2)c1)c1cc(-c2ccncc2)nc2ccccc12	2	-6	2	-17	0	-16	x	x
O=C(CCc1nc2ccccc2c(=O)[nH]1)Nc1nnc(SCc2ccccc2)s1	1	5	4	67*	-7	9	0	-6
CCNC(=O)C[C@H]1CC[C@H]2[C@@H](COC[C@H](O)CN2C(=O)Nc2ccc3c(c2)OCO3)O1	x	x	x	x	0	x	x	x
CCOc1ccccc1N1Cc2cc(C)c(C)cc2C1	0	-4	3	54*	-3	-1	0	1
CCN1C(=O)/C(=C/c2cn(-c3ccccc3)nc2-c2cccnc2)SC1=S	1	2	-1	61*	1	2	4	1
C/C(=N/NC(=O)CNC(=O)COc1cccc(C)c1)c1ccc(Cl)cc1	0	-8	-1	16	1	1	x	x
COc1ccccc1C1CC(=O)Nc2cc(C)c(C)cc21 (stereo not drawn)	1	-12	-1	1	u	2	x	x
O=C(O)c1cc(O)c2c(c1)C(=O)c1cccc(O)c1C2=O	13	65*	10	69*	1	32	9	1
CC(C)n1c(=S)[nH]c2scc(-c3cccs3)c2c1=O	3	45	15	80*	-1	-1	14	-1
Cc1ccc([N+](=O)[O-])cc1-c1ccc(/C=C(\C#N)c2[nH]nc(N)c2C#N)o1	37	36	71*	84*	6	58*	6	-6
C[C@@H]1CN([C@H](C)CO)C(=O)CCCn2cc(nn2)CO[C@@H]1CN(C)C(=O)Nc1ccc(C(C)(C)C)cc1	x	x	x	x	1	x	x	x
O=C(CSc1nnc(-c2ccc(OC(F)F)cc2)o1)NC(=O)NCc1ccco1	6	49	13	83*	0	4	26	4
N#C/C(=C\c1ccc(O)c(O)c1)C(=O)c1ccc(O)c(O)c1	2	1	17	15	-1	-32	x	x
C/C=C\C=C/C(=O)Nc1cccc(C2=NOC3(C2)C[C@H](C(N)=O)N(C(=O)CC)C3)c1 (stereo partly drawn)	1	-3	-1	-23	3	0	x	x
CCn1c(SC(C)C(=O)NCC2CCCO2)nc2scc(-c3ccccc3)c2c1=O (stereo not drawn)	-3	-3	0	3	3	0	x	x
COc1ccc(NC(=O)N(C)C[C@H]2OCCCC[C@@H](C)Oc3ccc(NC(=O)Nc4ccc(C(F)(F)F)cc4)cc3C(=O)N([C@@H](C)CO)C[C@H]2C)cc1	x	x	x	x	7	x	x	x
